Measurements reported in ChEMBL document CHEMBL3868601, “Functional 1,3a,6a-triazapentalene scaffold: Design of fluorescent probes for kinesin spindle protein (KSP)” (Bioorg Med Chem Lett, 2016).
pIC50: −log10 of the molar value. Calls of active or inactive are those of the source. No cut-off for these calls is given here.

Columns and labels:
[1] = target: T1, Kinesin-like protein KIF11 (Homo sapiens, UniProt P52732); test: Inhibition of microtubule-stimulated kinesin spindle protein motor domain (unknown origin) ATPase activity preincubated for 20 mins followed by ATP addition measured after 15 mins by kinase-glo based luciferase reporter gene assay
T1 sequence (P52732 whole entry): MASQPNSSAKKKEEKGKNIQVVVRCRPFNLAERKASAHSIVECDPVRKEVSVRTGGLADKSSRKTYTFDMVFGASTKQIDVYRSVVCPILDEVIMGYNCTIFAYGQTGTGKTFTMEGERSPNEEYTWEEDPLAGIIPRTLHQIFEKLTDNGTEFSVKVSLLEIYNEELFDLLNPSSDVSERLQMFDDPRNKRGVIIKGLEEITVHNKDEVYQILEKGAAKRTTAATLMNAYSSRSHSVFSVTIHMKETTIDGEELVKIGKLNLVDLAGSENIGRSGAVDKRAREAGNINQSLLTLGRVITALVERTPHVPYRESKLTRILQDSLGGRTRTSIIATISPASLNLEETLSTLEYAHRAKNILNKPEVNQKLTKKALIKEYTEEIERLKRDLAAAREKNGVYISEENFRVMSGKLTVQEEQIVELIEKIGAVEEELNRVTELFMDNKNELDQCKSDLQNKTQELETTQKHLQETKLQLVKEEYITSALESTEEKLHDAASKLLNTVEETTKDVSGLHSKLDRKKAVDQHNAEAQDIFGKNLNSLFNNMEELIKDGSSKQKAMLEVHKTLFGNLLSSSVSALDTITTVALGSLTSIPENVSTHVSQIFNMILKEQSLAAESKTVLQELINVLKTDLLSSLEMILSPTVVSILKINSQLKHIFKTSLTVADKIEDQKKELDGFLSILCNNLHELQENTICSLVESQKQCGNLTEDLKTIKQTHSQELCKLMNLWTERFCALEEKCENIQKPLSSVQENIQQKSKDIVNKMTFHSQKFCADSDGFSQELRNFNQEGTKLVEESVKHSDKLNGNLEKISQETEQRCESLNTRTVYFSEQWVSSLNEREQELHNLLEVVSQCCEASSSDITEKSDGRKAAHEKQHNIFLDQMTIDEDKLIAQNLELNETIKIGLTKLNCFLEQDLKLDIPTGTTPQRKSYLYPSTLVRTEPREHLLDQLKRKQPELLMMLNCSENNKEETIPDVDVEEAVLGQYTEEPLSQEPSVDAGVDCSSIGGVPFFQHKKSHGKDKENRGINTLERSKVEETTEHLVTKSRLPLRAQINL
Summary of the method: (§1)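 Inhibition of microtubule-activated KSP ATPase activity was measured in vitro. IC50 values come from three independent experiments. Percent inhibition was also measured at 20 µM.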

[2] = target: T2, Kinesin-like protein KIF11 (Homo sapiens) (UniProt P52732); test: Inhibition of microtubule-stimulated kinesin spindle protein motor domain (unknown origin) ATPase activity at 20 uM preincubated for 20 mins followed by ATP addition measured after 15 mins by kinase-glo based luciferase reporter gene assay; summary of the method: as §1
T2 sequence (whole entry): T1 sequence (P52732 whole entry)

[3] = Growth inhibition of human HeLa cells after 72 hrs by MTS assay; assay type: functional
Summary of the method: (§2)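 Proliferation of HeLa and A549 cells was measured by MTS assay. GI50 values, or percent growth inhibition at a single concentration (30 µM), come from at least three independent experiments.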

[4] = Growth inhibition of human A549 cells after 72 hrs by MTS assay; assay type: functional; details: A549, 72 h; summary of the method: as §2
[5] = Growth inhibition of human A549 cells at 30 uM after 72 hrs by MTS assay; assay type: functional; details: A549, 72 h, read-out: GI; summary of the method: as §2
[6] = Solubility of the compound in DMEM medium at >50 uM by microscopic analysis; assay type: physicochemical
Summary of the method: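 During the 4 h mitotic assay in synchronized HeLa cells, the culture medium was inspected by microscopy for deposits of insoluble compound across the tested concentrations.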

[7] = target: T2, Kinesin-like protein KIF11 (Homo sapiens); test: Inhibition of hmAG1-fused kinesin spindle protein (unknown origin) ATPase activity expressed in human HeLa cells assessed as accumulation of mitotic cells after 4 hrs by DAPI staining based fluorescence microscopy; assay type: cell-based
Summary of the method: (§3)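 Synchronized HeLa cells were given compound as they entered M phase and cultured 4 h at 37 °C. Cells were fixed and immunostained for α-tubulin and KSP, with DAPI for chromosomes. The relative mitotic index was averaged over two independent experiments. Mitotic phenotypes, such as prometaphase with monopolar spindles, were scored as a percentage of mitotic cells.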

[8] = target: T2, Kinesin-like protein KIF11 (Homo sapiens); test: Inhibition of hmAG1-fused kinesin spindle protein (unknown origin) ATPase activity expressed in human HeLa cells assessed as prometaphase with monopolar spindles at 40 uM after 4 hrs by DAPI staining based fluorescence microscopy relative to control; assay type: cell-based; summary of the method: as §3
[9] = Drug uptake in cytoplasm of human HeLa cells expressing hmAG1-conjugated alpha-tubulin at 20 uM after 20 mins by fluorescence microscopic analysis; assay type: ADME, cell-based
Summary of the method: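 Live HeLa cells expressing hmAG1-conjugated α-tubulin (cytoplasm marker) or histone H2B (nucleus marker) were incubated with 20 µM probe for 20 min at 37 °C. Probe localization was imaged by live-cell fluorescence microscopy.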

[10] = Drug uptake in monoastral mitotic human HeLa cells expressing N-terminal hmAG1-tagged recombinant fluorescent KSP at 40 uM after 20 mins by fluorescence microscopic analysis; assay type: ADME, cell-based
Summary of the method: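 HeLa cells stably expressing KSP fused at its N-terminus to hmAG1 were treated in mitosis with 40 µM probe for 20 min at 37 °C. Live-cell fluorescence microscopy compared probe signal with the fluorescent KSP signal in monoastral mitotic cells.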

[11] = target: T2, Kinesin-like protein KIF11 (Homo sapiens); test: Inhibition of hmAG1-fused kinesin spindle protein (unknown origin) ATPase activity expressed in human HeLa cells assessed as irregular accumulation of KSP in central region of mitotic cells at 40 uM after 4 hrs by DAPI staining based fluorescence microscopy; assay type: cell-based
[12] = Drug uptake in human HeLa cells at G2 phase expressing N-terminal hmAG1-tagged recombinant fluorescent KSP at 20 uM after 20 mins by fluorescence microscopic analysis
[13] = Drug uptake in human HeLa cells at early mitotic phase expressing N-terminal hmAG1-tagged recombinant fluorescent KSP at 20 uM after 20 mins by fluorescence microscopic analysis

pIC50 [1] | inhibition [2] | solubility [6] | inhibition [7] | inhibition [8] | Drug uptake [9] | Drug uptake [10] | inhibition [11] | Drug uptake [12] | Drug uptake [13] | Compound | GI50 [3] | GI50 [4] | inhibition of growth at 30 µM [5]
< 4.70 | 34% |  |  |  |  |  |  |  |  | FC(F)(F)c1ccc(-c2cn3ccc[n+]3[n-]2)cc1 | 25 µM | > 30 µM | 6%
5.17 |  | Insoluble | Dose-dependent effect | 63% | Active | Active | Active | Active | Active | FC(F)(F)c1ccc(-c2ccc(-c3cn4ccc[n+]4[n-]3)cc2)cc1 | 19 µM | 22 µM | 
